This is an account of results in ChEMBL document CHEMBL4725242, “Discovery of GS-9688 (Selgantolimod) as a Potent and Selective Oral Toll-Like Receptor 8 Agonist for the Treatment of Chronic Hepatitis B” (J Med Chem, 2020).

For orientation: Papp B→A means how fast a substance crosses the layer from the basolateral side. What is called half-life is the time in which the quantity being followed falls by half.

The source made the active and inactive calls.

The nature of series [1]: Immunomodulatory activity in human primary hepatocytes infected with HBV assessed as stimulation of CD8+T cell response to virus by measuring decrease in HBV DNA production treated with media from PBMC stimulated with 10 nM compound for 10 days relative to control. Format: functional. Details: scale not given: the % may be the effect or the level left. The note with it: time 10 day.

Series [2] in a line: Apparent permeability across basolateral to apical side in human Caco2 cells measured after 1 to 2 hrs by LC-MS/MS analysis. The note with it: Caco-2.
Series [3] in a line: Clearance in dog hepatic microsomes at 2 uM measured up to 60 mins in presence of NADPH generating system by LC-MS/MS analysis. Conditions: liver microsomes. The class given is ADME, Canis lupus familiaris, Microsome. Background: Microsomes from liver hold many membrane-bound enzymes, among them those of drug oxidation.
The nature of series [4]: Drug metabolism in human hepatocytes assessed as hydroxyl oxidation to the acid. Format: ADME, cell-based, Hepatocyte.
A short description of series [5]: Drug metabolism in human hepatocytes assessed as glucuronidation. Format: ADME, cell-based, Hepatocyte.
A short description of series [6]: Half life in Beagle dog at 0.25 mg/kg, iv administered as 30 mins infusion by HPLC-MS analysis. The note with it: in vivo. The class given is ADME, organism-based, Canis lupus familiaris. The gist of the method:
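30-min intravenous infusion: Sprague Dawley rats 1 mg/kg, beagle dogs 0.25 mg/kg, cynomolgus monkeys 0.1 mg/kg; n = 3 per species, reported as mean ± SD.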

For series [7], the target named is Toll-like receptor 4 (Homo sapiens) (UniProt O00206). The experiment in a line: Agonist activity at human TLR4 expressed in HEK293 cells assessed as increase in NF-kappaB activation up to 10 uM incubated for 24 hrs by quanti-blue SEAP reporter gene assay. The class given is cell-based. Conditions: dose microM <=10, time 24.0 hrs. The gist of the method: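 HEK293 cells stably expressing individual human TLRs or other innate immune receptors, used as reporter gene assays. Minimum effective concentration defined as the level giving a 3-fold rise over background.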

Series [8] in a line: Immunomodulatory activity in human primary hepatocytes infected with HBV assessed as stimulation of CD8+T cell response to virus by measuring decrease in HBV RNA production treated with media from PBMC stimulated with 10 nM compound for 10 days by PCR analysis relative to control. The class given is functional. Details: scale not given: the % may be the effect or the level left. The note with it: time 10 day.

Series [9] has as its system Hepatitis B virus. The experiment in a line: Antiviral activity against HBV infected in human primary hepatocytes. Format: functional, organism-based. Conditions: Primary hepatocyte.
Series [10] deals with PBMC. The experiment in a line: Immunomodulatory activity in human primary hepatocytes infected with HBV assessed as stimulation of CD8+T cell response to virus by measuring degradation of cccDNA treated with media from PBMC stimulated with 10 nM compound for 10 days. The class given is functional, cell-based. The note with it: time 10.0 day.

Sequence of Toll-like receptor 4 (Homo sapiens) (O00206 whole entry): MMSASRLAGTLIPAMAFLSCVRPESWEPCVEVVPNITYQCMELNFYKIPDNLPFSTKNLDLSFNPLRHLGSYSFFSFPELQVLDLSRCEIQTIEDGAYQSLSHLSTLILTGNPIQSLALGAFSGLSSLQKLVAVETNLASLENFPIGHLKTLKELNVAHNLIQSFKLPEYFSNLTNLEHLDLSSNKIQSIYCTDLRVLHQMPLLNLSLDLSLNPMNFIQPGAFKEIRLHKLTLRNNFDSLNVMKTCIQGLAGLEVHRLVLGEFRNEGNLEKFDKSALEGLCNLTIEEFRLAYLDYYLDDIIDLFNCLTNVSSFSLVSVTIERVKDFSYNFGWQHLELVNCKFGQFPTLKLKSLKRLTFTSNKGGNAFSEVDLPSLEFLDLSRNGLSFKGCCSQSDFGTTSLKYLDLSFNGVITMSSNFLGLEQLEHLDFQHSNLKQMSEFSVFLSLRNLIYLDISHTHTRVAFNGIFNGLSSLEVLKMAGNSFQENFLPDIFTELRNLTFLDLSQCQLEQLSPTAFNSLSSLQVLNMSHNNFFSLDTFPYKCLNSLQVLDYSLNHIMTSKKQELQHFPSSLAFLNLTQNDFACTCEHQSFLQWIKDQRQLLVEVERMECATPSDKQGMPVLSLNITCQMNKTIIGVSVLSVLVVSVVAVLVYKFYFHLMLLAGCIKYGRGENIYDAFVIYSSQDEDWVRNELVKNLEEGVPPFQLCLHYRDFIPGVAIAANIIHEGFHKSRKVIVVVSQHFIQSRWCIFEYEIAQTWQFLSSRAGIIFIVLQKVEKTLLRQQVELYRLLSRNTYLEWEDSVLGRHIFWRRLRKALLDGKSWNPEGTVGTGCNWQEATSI

As to `CCCC[C@](C)(CO)Nc1nc(N)nc2cc(F)cnc12` [SELGANTOLIMOD], the Activity in series [1] and in series [8] was more than 50% throughout. For the same molecule, the basolateral-to-apical permeability (Papp B→A) in series [2] turned out to be 11 ×10⁻⁶ cm/s. Also, the CLhep predicted at 2 µM in series [3] was 28.3 mL/min/kg. Moreover, the Drug metabolism entry in series [4] and in series [5] was “Metabolite_Detected” each time. This molecule also showed a half-life in series [6] of 1.32 h. Besides, the outcome in series [7], in [9] and in series [10] was inactive.
